The source of these data is ChEMBL document CHEMBL1145084, “Polymer-assisted solution-phase library synthesis and crystal structure of alpha-ketothiazoles as tissue factor VIIa inhibitors” (J Med Chem, 2003).

The structures appear in SMILES notation.

Test [1] concerns the target Thrombin and coagulation factor VII (Homo sapiens) (UniProt P00734+P08709). Kind of test: Selectivity for coagulation factor VIIa over thrombin IIa. The test is classed as protein assay.
In the next test the target is Prothrombin (Homo sapiens, UniProt P00734). Kind of test: Inhibitory activity against thrombin (IIa). In short, it runs like this: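 Human thrombin (0.28 nM) with H-D-Phe-Pip-Arg-p-nitroaniline (0.06 mM) in 50 mM Tris-HCl pH 8.0, 100 mM NaCl, 0.1% BSA. Immediate background read at 405 nm, then 60 min at room temperature before measuring p-nitroaniline release rate at 405 nm. Seven concentrations in duplicate; % inhibition versus control; IC50 by four-parameter logistic regression.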

The target in the next test is T1, Coagulation factor VII (Homo sapiens, UniProt P08709).
T1 sequence (P08709 whole entry): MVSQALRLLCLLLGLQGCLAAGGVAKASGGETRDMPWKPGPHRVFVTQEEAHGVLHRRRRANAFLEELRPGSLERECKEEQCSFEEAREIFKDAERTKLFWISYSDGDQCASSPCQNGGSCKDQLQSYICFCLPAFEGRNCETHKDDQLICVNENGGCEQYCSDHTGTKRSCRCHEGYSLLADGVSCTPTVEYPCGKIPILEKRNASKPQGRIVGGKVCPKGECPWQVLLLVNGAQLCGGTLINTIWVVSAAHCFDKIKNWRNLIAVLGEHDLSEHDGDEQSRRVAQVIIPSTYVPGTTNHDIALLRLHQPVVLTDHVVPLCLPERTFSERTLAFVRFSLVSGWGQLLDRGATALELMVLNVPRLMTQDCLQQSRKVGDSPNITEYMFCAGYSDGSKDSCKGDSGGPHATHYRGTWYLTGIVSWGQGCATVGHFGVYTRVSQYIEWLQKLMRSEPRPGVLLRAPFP
Kind of test: Inhibitory activity against tissue coagulation factor VII. In short, it runs like this:
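Complex of recombinant soluble tissue factor (100 nM) and recombinant human Factor VIIa (2 nM). Substrate N-methylsulfonyl-D-Phe-Gly-Arg-p-nitroaniline at 0.4 mM in 5 mM CaCl2, 50 mM Tris-HCl pH 8.0, 100 mM NaCl, 0.1% BSA. Background A405 read first; after 60 min at room temperature, hydrolysis rate read at 405 nm. Duplicates at seven concentrations; IC50 is the duplicate average.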

The next test addresses Coagulation factor X (Homo sapiens, UniProt P00742). Kind of test: Inhibitory activity against coagulation factor X. In short, it runs like this: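 Human Factor Xa (0.3 nM) with chromogenic substrate S-2765 (0.15 mM) in 50 mM Tris-HCl pH 8.0, 100 mM NaCl, 0.1% BSA. A405 background read taken at once, then 60 min at room temperature, then p-nitroaniline release rate at 405 nm. Duplicates at seven concentrations; % inhibition versus control; IC50 from four-parameter logistic fit, averaged over the duplicates.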

Coagulation factor X, sequence (P00742 41-179 limits assumed): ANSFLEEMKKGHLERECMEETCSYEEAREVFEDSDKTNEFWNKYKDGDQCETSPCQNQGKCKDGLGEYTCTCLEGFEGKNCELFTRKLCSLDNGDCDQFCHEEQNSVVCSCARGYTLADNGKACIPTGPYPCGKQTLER
Coagulation factor X, sequence (P00742 235-488 limits assumed): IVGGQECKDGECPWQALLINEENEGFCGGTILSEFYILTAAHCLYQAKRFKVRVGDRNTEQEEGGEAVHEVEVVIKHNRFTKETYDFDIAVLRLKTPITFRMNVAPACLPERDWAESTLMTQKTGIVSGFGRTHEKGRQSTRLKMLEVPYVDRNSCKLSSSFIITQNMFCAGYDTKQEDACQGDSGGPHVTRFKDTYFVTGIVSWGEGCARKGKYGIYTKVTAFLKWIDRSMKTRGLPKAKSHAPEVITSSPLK

Consider `N=C(N)NCCC[C@H](NC(=O)[C@H](Cc1ccc(F)c(F)c1)NC(=O)[C@@H](Cc1ccccc1)NS(=O)(=O)Cc1ccccc1)C(=O)c1nccs1`, for which the Selectivity in test [1] amounted to 70.
As usually defined, the IC50 is the concentration at which inhibition is half-maximal. For the compound `CC(C)(C)C[C@H](NC(=O)[C@@H](Cc1ccccc1)NS(=O)(=O)Cc1ccccc1)C(=O)N[C@@H](CCCNC(=N)N)C(=O)c1nccs1`, the IC50 against Prothrombin is 440 nM; against Coagulation factor VII it was 700 nM; at Coagulation factor X, 1030 nM.
The compound `N#CC[C@H](NC(=O)[C@@H](Cc1ccccc1)NS(=O)(=O)Cc1ccccc1)C(=O)N[C@@H](CCCNC(=N)N)C(=O)c1nccs1` had a Selectivity in test [1] of 69.
The compound `N#Cc1ccc(C[C@H](NC(=O)[C@@H](Cc2ccccc2)NS(=O)(=O)Cc2ccccc2)C(=O)N[C@@H](CCCNC(=N)N)C(=O)c2nccs2)cc1` registered a Selectivity in test [1] of 147.
In the case of `Cc1ccc(C[C@H](NC(=O)[C@@H](Cc2ccccc2)NS(=O)(=O)Cc2ccccc2)C(=O)N[C@@H](CCCN=C(N)N)C(=O)c2nccs2)cc1`, the IC50 against Prothrombin came to 7480 nM; against Coagulation factor VII, 1290 nM; against Coagulation factor X it was 570 nM. The compound further displayed a Selectivity in test [1] of 6.
Regarding `N=C(N)NCCC[C@H](NC(=O)[C@H](Cc1ccc(I)cc1)NC(=O)[C@@H](Cc1ccccc1)NS(=O)(=O)Cc1ccccc1)C(=O)c1nccs1`, the IC50 against Prothrombin turned out to be 6300 nM; against Coagulation factor VII it was 1560 nM; against Coagulation factor X, 500 nM. Further, in test [1], the Selectivity came to 4.
The compound `Cc1cccc(C[C@H](NC(=O)[C@@H](Cc2ccccc2)NS(=O)(=O)Cc2ccccc2)C(=O)N[C@@H](CCCN=C(N)N)C(=O)c2nccs2)c1` gave a Selectivity in test [1] of 71.
On the same count and under the same terms, with `N=C(N)NCCC[C@H](NC(=O)[C@H](Cc1ccccc1F)NC(=O)[C@@H](Cc1ccccc1)NS(=O)(=O)Cc1ccccc1)C(=O)c1nccs1` the figure was above 333.
Take `N=C(N)NCCC[C@H](NC(=O)[C@H](Cc1cccc2ccccc12)NC(=O)[C@@H](Cc1ccccc1)NS(=O)(=O)Cc1ccccc1)C(=O)c1nccs1`: the IC50 on Prothrombin was above 30000 nM; against Coagulation factor VII, 5600 nM; against Coagulation factor X, 1800 nM. For the same compound, the Selectivity in test [1] is above 5.
`N=C(N)NCCC[C@H](NC(=O)[C@H](Cc1ccc(-c2ccccc2)cc1)NC(=O)[C@@H](Cc1ccccc1)NS(=O)(=O)Cc1ccccc1)C(=O)c1nccs1`: the figures for the 50% inhibitory concentration (IC50) against Prothrombin, against Coagulation factor VII and against Coagulation factor X were 11200 nM, 17800 nM and 3140 nM, respectively. In addition, the Selectivity in test [1] is 1.
On to `N=C(N)NCCC[C@H](NC(=O)[C@H](Cc1cc(F)c(F)c(F)c1)NC(=O)[C@@H](Cc1ccccc1)NS(=O)(=O)Cc1ccccc1)C(=O)c1nccs1`, for which the IC50 turned out to be 200 nM at Coagulation factor VII and 250 nM on Coagulation factor X.
For `N=C(N)NCCC[C@H](NC(=O)[C@H](Cc1ccc2ccccc2c1)NC(=O)[C@@H](Cc1ccccc1)NS(=O)(=O)Cc1ccccc1)C(=O)c1nccs1`, the IC50 is 2400 nM at Prothrombin, 1950 nM at Coagulation factor VII and 770 nM on Coagulation factor X. Also, the Selectivity in test [1] worked out at 1.
The compound `N=C(N)NCCC[C@H](NC(=O)[C@H](Cc1cccc(C(F)(F)F)c1)NC(=O)[C@@H](Cc1ccccc1)NS(=O)(=O)Cc1ccccc1)C(=O)c1nccs1` registered a Selectivity in test [1] of 106.
On to `N=C(N)NCCC[C@H](NC(=O)[C@H](Cc1cc(F)cc(F)c1)NC(=O)[C@@H](Cc1ccccc1)NS(=O)(=O)Cc1ccccc1)C(=O)c1nccs1`, for which the half-maximal inhibitory concentration (IC50) against Prothrombin was 6820 nM; at Coagulation factor VII it was 190 nM; at Coagulation factor X, 180 nM. The compound also registered a Selectivity in test [1] of 36.
Consider `N=C(N)NCCC[C@H](NC(=O)[C@H](CCc1ccccc1)NC(=O)[C@@H](Cc1ccccc1)NS(=O)(=O)Cc1ccccc1)C(=O)c1nccs1`, for which the IC50 against Prothrombin was found to be 10400 nM; against Coagulation factor VII, 900 nM; against Coagulation factor X it was 540 nM. In addition, the Selectivity in test [1] was found to be 12.
For `CS(=O)(=O)CC[C@H](NC(=O)[C@@H](Cc1ccccc1)NS(=O)(=O)Cc1ccccc1)C(=O)N[C@@H](CCCN=C(N)N)C(=O)c1nccs1` the same measures were 12900 nM, 13700 nM, 2000 nM and 1.
In the case of `N=C(N)NCCC[C@H](NC(=O)[C@H](CC(N)=O)NC(=O)[C@@H](Cc1ccccc1)NS(=O)(=O)Cc1ccccc1)C(=O)c1nccs1`, the Selectivity in test [1] worked out at 58.
Same read-out and setting: the figure for `N=C(N)NCCC[C@H](NC(=O)[C@H](Cc1cccc(F)c1)NC(=O)[C@@H](Cc1ccccc1)NS(=O)(=O)Cc1ccccc1)C(=O)c1nccs1` is 75; for `CC[C@@H](C)[C@H](NC(=O)[C@@H](Cc1ccccc1)NS(=O)(=O)Cc1ccccc1)C(=O)N[C@@H](CCCN=C(N)N)C(=O)c1nccs1` it is 64.
Turning to `N=C(N)NCCC[C@H](NC(=O)[C@H](COCc1ccccc1)NC(=O)[C@@H](Cc1ccccc1)NS(=O)(=O)Cc1ccccc1)C(=O)c1nccs1`, the IC50 on Prothrombin amounted to 9890 nM; against Coagulation factor VII, 1530 nM; against Coagulation factor X, 310 nM. The compound also displayed a Selectivity in test [1] of 6.
Consider `N=C(N)NCCC[C@H](NC(=O)[C@H](Cc1ccc(Cl)cc1)NC(=O)[C@@H](Cc1ccccc1)NS(=O)(=O)Cc1ccccc1)C(=O)c1nccs1`, for which the results for the IC50 at Prothrombin, on Coagulation factor VII and against Coagulation factor X were 3420 nM, 680 nM and 610 nM, respectively. Further, the Selectivity in test [1] amounted to 5.
Compound `N=C(N)NCCC[C@H](NC(=O)[C@H](Cc1cccc(Cl)c1)NC(=O)[C@@H](Cc1ccccc1)NS(=O)(=O)Cc1ccccc1)C(=O)c1nccs1` yielded a Selectivity in test [1] of 63.
With `N=C(N)NCCC[C@H](NC(=O)[C@H](Cc1cccnc1)NC(=O)[C@@H](Cc1ccccc1)NS(=O)(=O)Cc1ccccc1)C(=O)c1nccs1`, the Selectivity in test [1] came out at 500.
`NC(N)=NCCC[C@H](NC(=O)[C@H](Cc1ccc([N+](=O)[O-])cc1)NC(=O)[C@@H](Cc1ccccc1)NS(=O)(=O)Cc1ccccc1)C(=O)c1nccs1`: the IC50 on Prothrombin was above 30000 nM; on Coagulation factor VII, 5880 nM; against Coagulation factor X, 2180 nM.
For `CC(=O)Nc1ccc(C[C@H](NC(=O)[C@@H](Cc2ccccc2)NS(=O)(=O)Cc2ccccc2)C(=O)N[C@@H](CCCNC(=N)N)C(=O)c2nccs2)cc1`, the IC50 worked out at 4590 nM at Prothrombin, 570 nM against Coagulation factor VII and 300 nM on Coagulation factor X.
Turning to `N=C(N)NCCC[C@H](NC(=O)[C@H](CC1CC1)NC(=O)[C@@H](Cc1ccccc1)NS(=O)(=O)Cc1ccccc1)C(=O)c1nccs1`, the IC50 at Prothrombin amounted to 9200 nM; on Coagulation factor VII, 820 nM; at Coagulation factor X, 2120 nM. Moreover, in test [1], the Selectivity was determined as 11.
`N=C(N)NCCC[C@H](NC(=O)[C@H](Cc1ccc([N+](=O)[O-])cc1)NC(=O)[C@@H](Cc1ccccc1)NS(=O)(=O)Cc1ccccc1)C(=O)c1nccs1` returned a Selectivity in test [1] above 5.
In the case of `CN(C)CCCC[C@H](NC(=O)[C@@H](Cc1ccccc1)NS(=O)(=O)Cc1ccccc1)C(=O)N[C@@H](CCCN=C(N)N)C(=O)c1nccs1`, the Selectivity in test [1] stood at 5.
Take `N=C(N)NCCC[C@H](NC(=O)[C@H](Cc1csc2ccccc12)NC(=O)[C@@H](Cc1ccccc1)NS(=O)(=O)Cc1ccccc1)C(=O)c1nccs1`: the IC50 on Prothrombin came out at 15400 nM; against Coagulation factor VII, 500 nM; on Coagulation factor X, 150 nM. This compound showed a Selectivity in test [1] of 3.
For `Cc1cccc(C)c1C[C@H](NC(=O)[C@@H](Cc1ccccc1)NS(=O)(=O)Cc1ccccc1)C(=O)N[C@@H](CCCN=C(N)N)C(=O)c1nccs1` the same measures were 28100 nM, 700 nM, 2770 nM and 40.
In the case of `CC(=O)Nc1ccc(C[C@H](NC(=O)[C@@H](Cc2ccccc2)NS(=O)(=O)Cc2ccccc2)C(=O)N[C@@H](CCCN=C(N)N)C(=O)c2nccs2)cc1`, the Selectivity in test [1] turned out to be 8.
Take `CC(C)(C)C[C@H](NC(=O)[C@@H](Cc1ccccc1)NS(=O)(=O)Cc1ccccc1)C(=O)N[C@@H](CCCN=C(N)N)C(=O)c1nccs1`: the Selectivity in test [1] was 0.6.
Turning to `CN(C)CCCC[C@H](NC(=O)[C@@H](Cc1ccccc1)NS(=O)(=O)Cc1ccccc1)C(=O)N[C@@H](CCCNC(=N)N)C(=O)c1nccs1`, the results for the IC50 against Prothrombin, at Coagulation factor VII and on Coagulation factor X were 15400 nM, 2820 nM and 1700 nM, respectively.
In turn, `Cc1ccccc1C[C@H](NC(=O)[C@@H](Cc1ccccc1)NS(=O)(=O)Cc1ccccc1)C(=O)N[C@@H](CCCN=C(N)N)C(=O)c1nccs1` yielded a Selectivity in test [1] of 90.
The same measure, in the same setting: the figure for `N=C(N)NCCC[C@H](NC(=O)[C@H](Cc1ccccc1)NC(=O)[C@@H](Cc1ccccc1)NS(=O)(=O)Cc1ccccc1)C(=O)c1nccs1` is 95.
